Values after ≈ are worked out from the molar mass of the structure shown.
Assays:
Format in all cases: functional
Aspergillus niger = assay: Antifungal activity against Aspergillus niger ATCC 16404 after 24 to 72 hrs by microdilution method
Method in brief: (§1)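 Broth microdilution MIC in U-bottom 96-well plates. Compound stock made in Sabouraud dextrose broth/DMSO (9:1) and serially diluted with SDB. Fungal suspension (1 × 10^3 CFU/mL) added to give a final inoculum of 0.5 × 10^3 CFU/mL. Plates incubated at 35 °C and read at 24, 48 and 72 h. MIC is the lowest concentration with no visible growth compared with a drug-free control well.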

Saccharomyces cerevisiae [1] = assay: Antifungal activity against Saccharomyces cerevisiae ATCC 9763 after 24 to 72 hrs by microdilution method; method in brief: as §1
Saccharomyces cerevisiae [2] = assay: Antifungal activity against Saccharomyces cerevisiae NCYC 694 after 24 to 72 hrs by microdilution method; method in brief: as §1
Nakaseomyces glabratus = assay: Antifungal activity against Candida glabrata ATCC 90030 after 24 to 72 hrs by microdilution method; method in brief: as §1
Candida albicans [3] = assay: Antifungal activity against Candida albicans ATCC 10231 after 24 to 72 hrs by microdilution method; method in brief: as §1
Candida albicans [4] = assay: Ratio of fluconazole MIC to compound MIC for Candida albicans ATCC 10231
Saccharomyces cerevisiae [5] = assay: Ratio of fluconazole MIC to compound MIC for Saccharomyces cerevisiae NCYC 694

| Structure (SMILES) | MIC (Aspergillus niger) [µg/mL] | MIC (Saccharomyces cerevisiae [1]) [µg/mL] | MIC (Saccharomyces cerevisiae [2]) [µg/mL] | MIC (Nakaseomyces glabratus) [µg/mL] | MIC (Candida albicans [3]) [µg/mL] | Ratio (Candida albicans [4]) | Ratio (Saccharomyces cerevisiae [5]) |
| --- | --- | --- | --- | --- | --- | --- | --- |
| COc1cccc([C@@H]2Oc3ccccc3C(=O)[C@H]2n2cncn2)c1 (relative stereo) | > 62.5 | > 125 | > 125 | > 62.5 | > 125 | – | – |
| O=C1c2ccccc2O[C@@H](c2ccc(Cl)cc2)[C@@H]1n1cncn1 (relative stereo) | > 62.5 | 3.9 (≈ 12 µM) | > 125 | > 62.5 | 3.9 (≈ 12 µM) | – | – |
| CC(=O)N1CCN(c2ccc(OCC3COC(Cn4ccnc4)(c4ccc(Cl)cc4Cl)O3)cc2)CC1 (stereo unspecified) [KETOCONAZOLE] | 15.6 (≈ 29.4 µM) | – | – | – | – | – | – |
| O=C1c2ccccc2O[C@@H](c2cccc(Cl)c2)[C@@H]1n1cncn1 (relative stereo) | > 62.5 | > 125 | 1.95 (≈ 5.99 µM) | 62.5 (≈ 192 µM) | 3.9 (≈ 12 µM) | 8 | 8 |
| Cc1ccc([C@@H]2Oc3ccccc3C(=O)[C@H]2n2cncn2)cc1 (relative stereo) | > 62.5 | > 125 | > 125 | > 62.5 | > 125 | – | – |
| COc1ccccc1[C@@H]1Oc2ccccc2C(=O)[C@H]1n1cncn1.O=[N+]([O-])O (relative stereo) | > 62.5 | > 125 | > 125 | > 62.5 | > 125 | – | – |
| COc1ccc([C@@H]2Oc3ccccc3C(=O)[C@H]2n2cncn2)cc1 (relative stereo) | > 62.5 | 125 (≈ 389 µM) | > 125 | > 62.5 | > 125 | – | – |
| O=C1c2ccccc2O[C@@H](c2ccccc2Cl)[C@@H]1n1cncn1.O=[N+]([O-])O (relative stereo) | > 62.5 | 125 | > 125 | > 62.5 | > 125 | – | – |
| OC(Cn1cncn1)(Cn1cncn1)c1ccc(F)cc1F [FLUCONAZOLE] | > 125 | 15.6 (≈ 50.9 µM) | 15.6 (≈ 50.9 µM) | 31.3 (≈ 102 µM) | 31.3 (≈ 102 µM) | – | – |
| O=C1c2ccccc2O[C@@H](c2ccc(Cl)cc2Cl)[C@@H]1n1cncn1 (relative stereo) | > 62.5 | 31.3 (≈ 86.9 µM) | 31.3 (≈ 86.9 µM) | > 62.5 | 125 (≈ 347 µM) | – | – |
| O/N=C1\c2ccccc2O[C@@H](c2ccccc2)[C@@H]1n1cncn1 (relative stereo) | > 62.5 | 125 (≈ 408 µM) | > 125 | > 62.5 | > 125 | – | – |
| O/N=C1\c2ccccc2O[C@@H](c2ccc(Cl)cc2Cl)[C@@H]1n1cncn1 (relative stereo) | > 62.5 | 62.5 (≈ 167 µM) | > 125 | > 62.5 | > 125 | – | – |
| O=C1c2ccccc2O[C@@H](c2cccc(F)c2)[C@@H]1n1cncn1 (relative stereo) | > 62.5 | 15.6 (≈ 50.4 µM) | > 125 | > 62.5 | 15.6 (≈ 50.4 µM) | 2 | – |
| O=C1c2ccccc2O[C@@H](c2ccccc2)[C@@H]1n1cncn1 (relative stereo) | > 62.5 | 125 (≈ 429 µM) | > 125 | > 62.5 | 31.3 (≈ 107 µM) | – | – |
| O=C1c2ccccc2O[C@@H](c2ccc(F)cc2)[C@@H]1n1cncn1 (relative stereo) | > 62.5 | 3.9 (≈ 12.6 µM) | 0.98 (≈ 3.17 µM) | 31.3 (≈ 101 µM) | 3.9 (≈ 12.6 µM) | 8 | 16 |

Source: ChEMBL document CHEMBL2407001, “Synthesis, in vitro antifungal activity and in silico study of 3-(1,2,4-triazol-1-yl)flavanones” (2013)
